The values below come from ChEMBL document CHEMBL2311508, “A natural product inspired hybrid approach towards the synthesis of novel pentamidine based scaffolds as potential anti-parasitic agents” (Bioorg Med Chem Lett, 2013).

Data set [1] deals with KB. The experiment in a line: (§1) Cytotoxicity against human KB cells after 72 hrs by MTT assay. As to conditions: kb, 72 h. In kind it is cell-based. The method in brief: (§2)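 Mammalian cells exposed to compound dilutions for 72 h; MTT used for detection (modified Mosmann method). CC50 derived by nonlinear regression.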
On the technique in general: Tetrazolium dyes change colour on reduction, which living cells bring about.

Data set [2] can be described thus: (§3) Selectivity index, ratio of CC50 for human KB cells to IC50 for amastigote stage of Leishmania donovani infected in mouse J774A.1 cells. In kind it is functional. The method in brief:
(§4)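 SI = CC50 in KB cells (72 h MTT, nonlinear regression) divided by IC50 against intracellular amastigotes (72 h luciferase assay in infected macrophages, logit regression).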

Data set [3] can be described thus: as §1. In kind it is cell-based. Particulars: KB cells. The essentials:
as §2

Data set [4] deals with Leishmania donovani. The experiment in a line: Antileishmanial activity against amastigote stage of Leishmania donovani infected in mouse J774A.1 cells assessed as intracellular parasite growth inhibition after 72 hrs by luciferase reporter gene assay. In kind it is functional, organism-based. Particulars: J774.A1, 72 h. The method in brief:
(§5)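 Macrophages seeded at 4 × 10³ cells/100 µL/well in RPMI-1640 with 10% fetal calf serum, 37 °C, CO₂. After 24 h, medium replaced with fresh medium containing stationary-phase promastigotes (4 × 10⁴/100 µL/well), which were phagocytosed and transformed to amastigotes. Compounds added at up to 7 concentrations starting from 40 µM, 72 h at 37 °C. Steady-Glo luciferase read as RLU versus untreated controls; IC50 by logit regression.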

The test system of data set [5] is Leishmania donovani. The experiment in a line: Antileishmanial activity against amastigote stage of Leishmania donovani infected in mouse J774A.1 cells assessed as intracellular parasite growth inhibition at 40 uM after 72 hrs by luciferase reporter gene assay. In kind it is functional, organism-based. The method in brief: as §5
Background: A reporter such as luciferase makes a cellular process visible.

Data set [6] is described as follows: Selectivity index, ratio of CC50 for african green monkey Vero cells to IC50 for chloroquine-sensitive Plasmodium falciparum 3D7. In kind it is functional.
A short description of data set [7]: Cytotoxicity against african green monkey Vero cells after 72 hrs by MTT assay. In kind it is cell-based. Particulars: chlorocebus sabaeus. The method in brief: as §2
Data set [8] has as its system Plasmodium falciparum. The data set can be described thus: Antimalarial activity against chloroquine-sensitive Plasmodium falciparum 3D7 assessed as parasite growth inhibition after 72 hrs by MSF assay. In kind it is functional, organism-based. Particulars: 3D7, 72 h. The essentials:
(§6)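 P. falciparum cultures in RPMI-1640-FBS; DMSO stock 5 mg/ml, test dilutions in culture medium; duplicate wells; 1.0% parasitized cell suspension at 0.8% parasitaemia; 37 °C, 5% CO2 in air, 72 h. Lysis buffer with SYBR Green I added, 1 h at 37 °C; fluorescence read at 485/530 nm excitation/emission as RFU. Chloroquine reference. IC50 in ng/mL.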

In data set [9] the test system is Plasmodium falciparum. The data set can be described thus: Antimalarial activity against chloroquine-resistant Plasmodium falciparum K1 assessed as parasite growth inhibition after 72 hrs by MSF assay. In kind it is functional, organism-based. As to conditions: K1, 72 h. The essentials:
as §6

Data set [10] deals with KB. The description is as §3. In kind it is functional. The essentials:
as §4

Values after ≈ are worked out from the molar mass of the structure shown. Active and inactive are the calls of the source. The rule behind the calls is not given here. Where only a bound is given, the exact number is not on record here.

For orientation: CC50 means the concentration giving 50% cytotoxicity. Take “SODIUM ANTIMONY GLUCONATE [listing 1 of 2 here]”: in the data set on KB [1], half-maximal cytotoxicity (CC50) was put at 398 µg/mL.

Broadly, the IC50 is the midpoint of a concentration-inhibition curve. Take `N=C(N)c1ccc(OCCCCCOc2ccc(C(=N)N)cc2)cc1` [PENTAMIDINE]: the “Ratio CC50/IC50” value in data set [2] was 2.58. In addition, the CC50 at 72 h in data set [3] amounted to 52700 nM. The IC50 in the data set with Leishmania donovani [4] worked out at 20400 nM.

On to `O=Cc1ccc(OCCCCCOc2ccc(/C=C/C(=O)c3ccc(Br)cc3)cc2)cc1`, for which the “growth inhibition (GI)” value in the data set on Leishmania donovani [5] was “inactive”.

Take `Cc1cc(N2CCN(C)CC2)nc(Nc2ccc(OCCCCCOc3ccc(Nc4nc(C)cc(N5CCN(C)CC5)n4)cc3)cc2)n1`: the “Ratio CC50/IC50” value in [6] is 43.97; in data set [2], 3.62. The CC50 at 72 h worked out at 10.8 µg/mL (≈ 16.2 µM) in [7] and 2930 nM in data set [3]. Moreover, the IC50 came out at 0.245 µg/mL (≈ 0.367 µM) in the data set with Plasmodium falciparum [8] and 810 nM in the data set on Leishmania donovani [4].

For the compound `Cc1cc(N2CCOCC2)nc(Nc2ccc(OCCCCCOc3ccc(Nc4nc(C)cc(N5CCOCC5)n4)cc3)cc2)n1`, the “Ratio CC50/IC50” value in [6] was found to be 7.82; in [2], 4.67. Moreover, the cytotoxic concentration (CC50) at 72 h in data set [7] stood at 2.06 µg/mL (≈ 3.21 µM); in data set [3], 5510 nM. Further, the IC50 with Plasmodium falciparum [8] worked out at 0.264 µg/mL (≈ 0.412 µM); in the data set on Leishmania donovani [4] it was 1180 nM.

Regarding `Cc1cc(NCc2ccccc2)nc(Nc2ccc(OCCCCCOc3ccc(Nc4nc(C)cc(NCc5ccccc5)n4)cc3)cc2)n1`, the “Ratio CC50/IC50” value came to 429.15 in data set [6] and 15.6 in data set [2]. The results for the CC50 at 72 h in data set [7] and in [3] were 22.1 µg/mL (≈ 32.4 µM) and 26000 nM, respectively. Also, the IC50 was 0.383 µg/mL (≈ 0.562 µM) in the data set with Plasmodium falciparum [9], 0.0514 µg/mL (≈ 0.0756 µM) in the data set with Plasmodium falciparum [8] and 1670 nM in the data set on Leishmania donovani [4].

As for “SODIUM ANTIMONY GLUCONATE [listing 2 of 2 here]”, the Ratio CC50/IC50 in the data set with KB [10] stood at 5.53.

Consider `Cc1cc(NCc2ccc(F)cc2)nc(Nc2ccc(OCCCCCOc3ccc(Nc4nc(C)cc(NCc5ccc(F)cc5)n4)cc3)cc2)n1`, for which the “Ratio CC50/IC50” value is 1051.51 in data set [6] and 6.16 in [2]. For the same compound, the CC50 at 72 h in data set [7] came to 41.4 µg/mL (≈ 57.8 µM); in [3], 8680 nM. Also, the IC50 came to 0.358 µg/mL (≈ 0.5 µM) in the data set with Plasmodium falciparum [9], 0.0394 µg/mL (≈ 0.055 µM) in the data set on Plasmodium falciparum [8] and 1410 nM in the data set with Leishmania donovani [4].

For the compound `CCN1CCN(c2cc(C)nc(Nc3ccc(OCCCCCOc4ccc(Nc5nc(C)cc(N6CCN(CC)CC6)n5)cc4)cc3)n2)CC1`, the “Ratio CC50/IC50” value in data set [6] is recorded as 157.9; in data set [2], 12.17. Further, the results for the CC50 at 72 h in data set [7] and in data set [3] were 7.13 µg/mL (≈ 10.3 µM) and 3650 nM, respectively. For the same compound, the results for the IC50 with Plasmodium falciparum [9], in the data set on Plasmodium falciparum [8] and in the data set on Leishmania donovani [4] were 0.0221 µg/mL (≈ 0.0318 µM), 0.0451 µg/mL (≈ 0.065 µM) and 300 nM, respectively.

As for `O=C(/C=C/c1ccc(OCCCCCOc2ccc(/C=C/C(=O)c3ccccc3)cc2)cc1)c1ccccc1`, the “Ratio CC50/IC50” value in data set [2] is more than 242.42. The compound further yielded a CC50 at 72 h in [3] of more than 400000 nM. The IC50 in the data set on Leishmania donovani [4] came to 1650 nM.

Regarding `Cc1cc(NC2CCCC2)nc(Nc2ccc(OCCCCCOc3ccc(Nc4nc(C)cc(NC5CCCC5)n4)cc3)cc2)n1`, the “Ratio CC50/IC50” value in data set [6] is given as 57.71; in data set [2], 1.11. The CC50 at 72 h turned out to be 18.1 µg/mL (≈ 28.4 µM) in data set [7] and 1690 nM in data set [3]. In addition, the IC50 in the data set on Plasmodium falciparum [8] was found to be 0.313 µg/mL (≈ 0.492 µM); in the data set with Leishmania donovani [4], 1530 nM.

In the case of `CCCCCCCCCCCCCCCCOP(=O)([O-])OCC[N+](C)(C)C` [MILTEFOSINE], the “Ratio CC50/IC50” value in data set [2] turned out to be 0.25.

Regarding `CCN(CC)CCCC(C)Nc1ccnc2cc(Cl)ccc12` (stereo not drawn) [CHLOROQUINE], the CC50 at 72 h in data set [7] was determined as 75 µg/mL (≈ 234 µM).

On to `Cc1cc(N2CCN(c3ccccc3)CC2)nc(Nc2ccc(OCCCCCOc3ccc(Nc4nc(C)cc(N5CCN(c6ccccc6)CC5)n4)cc3)cc2)n1`, for which the “Ratio CC50/IC50” value in data set [6] is 1688; in data set [2] it was more than 232. Also, the figures for the CC50 at 72 h in [7] and in data set [3] were 100 µg/mL (≈ 126 µM) and more than 400000 nM, respectively. Also, the figures for the IC50 in the data set with Plasmodium falciparum [9], with Plasmodium falciparum [8] and in the data set with Leishmania donovani [4] were 0.0531 µg/mL (≈ 0.0671 µM), 0.0592 µg/mL (≈ 0.0749 µM) and 1720 nM, respectively.

Take `COc1ccc(C(=O)/C=C/c2ccc(OCCCCCOc3ccc(/C=C/C(=O)c4ccc(OC)c(OC)c4)cc3)cc2)cc1OC`: the “growth inhibition (GI)” value in the data set on Leishmania donovani [5] is “inactive”.

On to `Cc1cc(NC2CC2)nc(Nc2ccc(OCCCCCOc3ccc(Nc4nc(C)cc(NC5CC5)n4)cc3)cc2)n1`, for which the “Ratio CC50/IC50” value in data set [6] stood at 89.6; in [2] it was 6.38. The values for the CC50 at 72 h in data set [7] and in [3] were 0.56 µg/mL (≈ 0.964 µM) and 2680 nM, respectively. The IC50 in the data set with Plasmodium falciparum [9] was found to be 0.0113 µg/mL (≈ 0.0194 µM); in the data set on Plasmodium falciparum [8] it was 0.00625 µg/mL (≈ 0.0108 µM); in the data set with Leishmania donovani [4], 420 nM.

`Nc1nc(-c2ccccc2)cc(-c2ccc(OCCCCCOc3ccc(-c4cc(-c5ccccc5)nc(N)n4)cc3)cc2)n1`: the “Ratio CC50/IC50” value in data set [2] is reported as more than 242.42. The same compound displayed a CC50 at 72 h in data set [3] of more than 400000 nM. In addition, in the data set on Leishmania donovani [4], the IC50 turned out to be 960 nM.

On to `COc1ccc(C(=O)/C=C/c2ccc(OCCCCCOc3ccc(C=O)cc3)cc2)cc1OC`, for which, in data set [2], the “Ratio CC50/IC50” value is recorded as 0.49. For the same compound, it took 13900 nM to reach half-maximal cytotoxicity in data set [3] (CC50 at 72 h). The IC50 in the data set on Leishmania donovani [4] came out at 28400 nM.

Take `COc1ccc(CNc2cc(C)nc(Nc3ccc(OCCCCCOc4ccc(Nc5nc(C)cc(NCc6ccc(OC)cc6)n5)cc4)cc3)n2)cc1`: the “Ratio CC50/IC50” value is listed as 288.28 in data set [6] and 3.7 in data set [2]. For the same compound, the CC50 at 72 h came out at 3.37 µg/mL (≈ 4.55 µM) in data set [7] and 2110 nM in [3]. Moreover, the concentration for half-maximal inhibition (IC50) is 0.0236 µg/mL (≈ 0.0319 µM) with Plasmodium falciparum [9], 0.0117 µg/mL (≈ 0.0158 µM) in the data set with Plasmodium falciparum [8] and 570 nM with Leishmania donovani [4].
